A selection: hits, their analogues and other compounds. The true share with any hit is near 3.6%.
FGF22 binding – binders of human FGF22 protein, primary screen, FGF22 synaptogenesis inhibitor project, biophysical, thermal shift, single point; activity (Tm shift, normalised), % at 9.99 µM; 340,000 tested, 1.5% active; recombinant FGF22 thermal shift, SYPRO orange fluorescence; percent of sucrose octasulfate shift, DMSO zero; Fibroblast growth factor 22 (Homo sapiens), Q9HCT0; AID 651658, 2012;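 active = mean Tm shift, scaled 0 neutral to 100 positive control, at about 1.3% or above, every replicate too, limit read from the data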
Target sequence (Q9HCT0 whole entry, looked up): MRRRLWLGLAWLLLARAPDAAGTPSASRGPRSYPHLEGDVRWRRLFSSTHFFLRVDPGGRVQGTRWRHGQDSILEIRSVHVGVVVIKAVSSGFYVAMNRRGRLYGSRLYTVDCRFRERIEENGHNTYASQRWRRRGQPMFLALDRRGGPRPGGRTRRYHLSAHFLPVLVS
NR3A LBD binder – binders of NR3A ligand-binding domain, primary screen, biophysical, differential scanning fluorimetry, uHTS; Glutamate receptor ionotropic, NMDA 3A (GRIN3A) ligand-binding domain; NR3A LBD differential scanning fluorimetry, Tm shift; 0% = protein alone, 100% = glycine-bound protein; Tm shift relative to glycine control, % at 25 µM; 340,000 tested, 2.5% active;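 active = melting temperature shift of at least 10% of the positive control shift, at one fixed dose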
DNA FID counter-1 – compounds displacing fluorescent DNA intercalator, primary screen, artefact control for HCV NS3 helicase inhibitor project, biochemical, FID fluorescence; DNA fluorescent intercalator displacement; inhibition, % at 7.9 µM; 290,000 tested, 0.17% active;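 also: higher means more ethidium bromide displaced from hairpin DNA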
ZTA DNA inh – counter-screen for EBNA-1 inhibitors: inhibitors of Epstein-Barr virus ZTA | P03206 | ZTA-DNA binding, fluorescence polarization | inhibition, % at 11 µM | 320,000 tested, 0.15% active; in the data active = inhibition above about 33%
Target sequence (P03206 whole entry, looked up): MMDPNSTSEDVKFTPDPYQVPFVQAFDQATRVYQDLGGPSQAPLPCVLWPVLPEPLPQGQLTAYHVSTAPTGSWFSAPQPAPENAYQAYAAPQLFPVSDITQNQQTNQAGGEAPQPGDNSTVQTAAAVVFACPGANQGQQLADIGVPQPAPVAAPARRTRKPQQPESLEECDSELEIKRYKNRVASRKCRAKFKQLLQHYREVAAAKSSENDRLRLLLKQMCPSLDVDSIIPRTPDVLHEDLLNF
EBNA-1 inh – EBNA-1 DNA-binding inhibitors, primary screen, biochemical, fluorescence polarization. inhibition, % at 14.8 µM. 300,000 tested, 0.34% active. AID 1950, 2009; in the data active = inhibition above about 28%
NS3 helicase inh – inhibitors of HCV NS3 helicase, primary screen, biochemical, Cy5 molecular beacon fluorescence; 290,000 tested, 0.56% active; Hepatitis C virus NS3 helicase; inhibition, % at 10.9 µM; AID 1800, 2009; NS3 helicase DNA unwinding;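 active = inhibition above the mean of all tested compounds plus 3 SD, set per campaign, cut at about 35% in these data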
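test system = hepatitis C virus NS3 helicase domain fragment enzyme | reagent = annealed dual-labelled DNA beacon duplex, ATP-started | times = 1 h at 25 °C | detection = Cy5 fluorescence, 0 and 60 min reads | read-out basis = percent inhibition from t60/t0 fluorescence ratio | control set = DMSO and thioflavine S | replication = one well per compound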
NS3 hel confirm – HCV NS3 helicase inhibitors, retest, confirmation, biochemical, Cy5 molecular beacon fluorescence, triplicate; inhibition, % at 10.9 µM; AID 1943, 2009; shares compounds with NS3 helicase inh; 1,600 tested, 31% active; NS3 helicase DNA unwinding;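 active = inhibition above the mean of all tested compounds plus 3 SD, cutoff set per campaign, cut at about 36% in these data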
DNA FID counter-2 – compounds displacing fluorescent DNA intercalator, artefact control for HCV NS3 helicase inhibitor project, biochemical, FID fluorescence, triplicate. shares compounds with NS3 helicase inh. 1,600 tested, 4% active. DNA fluorescent intercalator displacement. AID 1945, 2009. inhibition, % at 7.9 µM;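 also: higher means more displacement of ethidium bromide from the DNA hairpin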
Hits are given with their value; . = inactive; / = no result given; + = active, no number. Rule as the data show it, unless noted: active = inhibition above about 37%; inactive = the rest.

SMILES	FGF22 binding	NR3A LBD binder	DNA FID counter-1	ZTA DNA inh	EBNA-1 inh	NS3 helicase inh	NS3 hel confirm	DNA FID counter-2
O=C1CSC(=S)N1/N=C/c1ccc(Cl)c([N+](=O)[O-])c1	/	/	.	.	.	44	51	.
CC1(C)Cc2nc3sc(C(=O)NCCCO)c(N)c3cc2CS1	.	.	.	.	.	.	/	/
CCNC(=O)[C@H]1[C@H](CO)[C@H]2Cn3c(ccc(-c4ccncc4)c3=O)[C@@H]1N2CC1CC1	.	/	/	/	/	/	/	/
O=C1C2(CCC13COC(c1ccc(O)cc1)OC3)COC(c1ccc(O)cc1)OC2 (configuration not stated)	/	.	.	.	.	.	/	/
C[C@@H]1CN([C@H](C)CO)C(=O)c2cc(C#CC3CC3)cnc2O[C@@H]1CN(C)C(=O)Nc1ccc(F)cc1	.	/	/	/	/	/	/	/
CS(=O)(=O)N1[C@H](CO)[C@@H](c2ccccc2-c2ccccc2F)[C@@H]1C#N	.	/	/	/	/	/	/	/
O=C1C(=O)N(Cc2ccncc2)C(c2cccc(O)c2)/C1=C(\O)c1ccc2c(c1)OCCO2 (configuration not stated)	.	.	.	.	.	41	.	.
CC(=O)C1=C(O)C(=O)N(c2cc(C(C)(C)C)on2)C1c1ccc(Br)cc1 (configuration not stated)	/	.	.	.	.	38	68	.
CC(=O)OCCNc1cc(SCc2ccco2)c2nonc2c1[N+](=O)[O-]	/	.	.	.	.	47	.	.
COc1ccc(C(=O)CC(=O)C(=O)Nc2ccc(C)cc2Cl)cc1	.	.	.	.	.	38.5	.	.
CN1CCN(S(=O)(=O)c2ccc(N3CCN(C(c4ccccc4)c4ccccc4)CC3)nc2)CC1	.	.	.	.	.	43	.	51
C(=Nc1cccc2c(N=Cc3ccco3)cccc12)c1ccco1	/	.	.	.	.	37.2	.	.
COc1ccc(C(=O)N2C[C@H]3[C@@H](c4ccccc42)[C@H](CO)N3Cc2ccccc2Cl)cc1	.	/	/	/	/	/	/	/
CCc1c(C)[nH]n(-c2nc(-c3ccccc3)cs2)c1=O	.	.	.	.	.	.	/	/
Cc1cccc(N/N=C/c2ccc(O)c(O)c2O)c1	.	.	.	.	.	38.4	.	.
Cc1cccc(N=C2NC(=O)S/C2=C\c2ccco2)c1	.	.	.	.	.	37.2	.	.
COc1ccccc1-c1cc(C(=O)N2CCc3ccccc3C2)c2ccccc2n1	/	/	.	.	.	37.4	.	.
CC(C)c1nnc(NC(=O)CCC(=O)NC2CCCCC2)s1	/	.	.	.	.	.	/	/
O=C(Nc1ccccc1)c1ccc(NCCN2C(=O)CCC2=O)c([N+](=O)[O-])c1	.	.	.	.	.	.	/	/
Cc1cc(C(=O)CSc2nnnn2-c2ccccc2)c(C)n1-c1ccc2c(c1)OCO2	.	.	.	.	.	37	.	.
CCC(C)NC(=O)c1cc2cc3ccc(OC)cc3nc2o1 (configuration not stated)	.	.	.	.	.	38	.	.
CN(C)c1ccc(C=Nc2ccc(N(C)C)cc2)cc1	/	.	.	+	+	37.2	.	.
CCCNC(=O)N1[C@H](C#N)[C@H](c2ccc(-c3cccnc3)cc2)[C@H]1CO	.	/	/	/	/	/	/	/
Oc1ccc(Br)cc1C=Nc1ccc2c3c(cccc13)CC2	.	.	.	.	.	48	.	.
O=C(NCc1ccc(F)cc1)c1ccc2c(=O)n3c(nc2c1)CCCCC3	.	.	.	.	.	.	/	/
SMILES	FGF22 binding	NR3A LBD binder	DNA FID counter-1	ZTA DNA inh	EBNA-1 inh	NS3 helicase inh	NS3 hel confirm	DNA FID counter-2
COc1ccccc1CNC(=O)C[C@@H]1C[C@@H]2c3cc(NC(=O)Nc4ccccc4F)ccc3O[C@@H]2[C@@H](CO)O1	.	/	/	/	/	/	/	/
N#Cc1c(C(F)(F)F)cc(-c2ccco2)nc1SCc1ccncc1	/	.	.	.	.	44	.	.
COc1ccc(NC(=O)c2cn(-c3ccccc3)nc2-c2ccncc2)cc1	.	.	.	.	.	.	/	/
CCc1nnc(NC(=O)CCN2C(=O)c3ccccc3C2=O)s1	/	.	.	.	.	.	/	/
N#Cc1ccc(C(=O)OCC(=O)Nc2cccc(S(=O)(=O)N3CCCCC3)c2)cc1	.	.	/	.	/	/	/	/
CSc1ccc(CN2CCCC(CNC(=O)c3ccc(F)cc3)C2)cc1 (configuration not stated)	.	.	.	.	.	43.1	.	.
CO[C@@H]1CN(C)C(=O)c2cc(NC(=O)c3ccc(F)cc3)ccc2OC[C@H](C)N(C(=O)c2ccc(F)cc2)C[C@@H]1C	.	/	/	/	/	/	/	/
Fc1ccc(NC(=S)Nc2cccc3ccccc23)cc1F	.	.	.	.	.	44	.	.
COc1ccc(NC(=O)c2c(NC(=O)CCC(=O)O)sc(-c3ccccc3)c2C)cc1	.	.	.	.	.	37.3	52.6	.
COc1ccccc1NC(=S)NC(=O)c1ccc(-c2ccc(Cl)cc2)o1	/	.	.	.	.	.	/	/
C/C(=C\C(=O)c1ccc(Cl)cc1)Nc1ccc(Br)cc1	/	.	.	.	.	47.4	.	.
CCCNC(=O)Nc1ccc2c(c1)C(=O)N(C)C[C@@H](OC)[C@H](C)CN(C(=O)C1CCOCC1)[C@@H](C)CO2	.	/	/	/	/	/	/	/
COc1ccc2c3c([nH]c2c1)[C@@H](CO)N(C(=O)C1CC1)CC31CCN(C)CC1	.	/	/	/	/	/	/	/
O=[N+]([O-])c1cc([N+](=O)[O-])c2cc3ccccc3nc2c1	.	/	.	.	.	36.2	.	.
Clc1cc(-c2ccccc2)nc(-c2ccccc2)n1	.	.	/	.	.	/	/	/
COc1ccc(N=C2S/C(=C\c3ccco3)C(=O)N2CC(C)C)cc1	/	.	.	.	.	.	/	/
Cc1cc(C)nc(NS(=O)(=O)c2ccc(NC(=O)c3ccc(N4C(=O)CCC4=O)cc3)cc2)n1	/	.	.	.	.	60	.	.
